# Laboratory results: ChEMBL document CHEMBL4680349, “Design, synthesis and evaluation of 1-benzyl-1H-imidazole-5-carboxamide derivatives as potent TGR5 agonists” (Bioorg Med Chem, 2021)
# Activity calls are given as the source filed them.
# Columns and labels:
# [1] = biological target: T1, G-protein coupled bile acid receptor 1 (Homo sapiens, UniProt Q8TDU6); experiment: Agonist activity at human TGR5 transfected in HEK293T cells assessed intracellular cAMP level by HTRF assay; assay type: functional, cell-based
# T1 sequence (Q8TDU6 whole entry): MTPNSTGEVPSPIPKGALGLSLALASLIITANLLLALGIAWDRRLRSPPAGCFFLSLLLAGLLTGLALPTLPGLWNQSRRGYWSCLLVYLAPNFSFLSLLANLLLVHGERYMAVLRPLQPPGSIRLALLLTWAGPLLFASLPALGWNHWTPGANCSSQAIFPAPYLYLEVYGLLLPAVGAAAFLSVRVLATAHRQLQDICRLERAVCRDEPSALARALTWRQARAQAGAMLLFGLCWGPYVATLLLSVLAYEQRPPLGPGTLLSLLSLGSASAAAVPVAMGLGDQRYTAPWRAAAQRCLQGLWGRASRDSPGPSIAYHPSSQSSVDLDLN
# [2] = biological target: T2, Bile acid receptor (Homo sapiens) (UniProt Q96RI1); experiment: Agonist activity at GST-tagged human FXR-LBD using biotinylated SRC-1 peptide as substrate at 50 uM by HTRF assay
# T2 sequence (whole entry): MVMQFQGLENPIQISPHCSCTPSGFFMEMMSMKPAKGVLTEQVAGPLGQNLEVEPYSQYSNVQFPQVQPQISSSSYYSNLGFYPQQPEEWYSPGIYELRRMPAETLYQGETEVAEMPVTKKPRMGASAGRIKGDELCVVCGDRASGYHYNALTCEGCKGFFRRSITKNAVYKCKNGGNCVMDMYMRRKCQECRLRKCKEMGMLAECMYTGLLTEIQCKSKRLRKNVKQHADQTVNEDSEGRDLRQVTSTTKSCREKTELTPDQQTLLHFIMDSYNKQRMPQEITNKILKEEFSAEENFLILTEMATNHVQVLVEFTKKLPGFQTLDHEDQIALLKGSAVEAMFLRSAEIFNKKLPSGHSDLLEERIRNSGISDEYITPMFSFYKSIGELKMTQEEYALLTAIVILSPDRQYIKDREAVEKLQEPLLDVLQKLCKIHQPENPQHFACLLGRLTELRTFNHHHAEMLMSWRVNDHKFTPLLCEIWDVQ
# In short: (§1)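 Reaction mix in HTRF buffer (50 mM Hepes pH 7.0, 125 mM KF, 0.125% CHAPS, 0.05% dry milk): 10 nM GST-FXRα LBD, 100 nM biotin-SRC1, 0.83 nM Eu-anti-GST, 41.75 nM streptavidin-XL665. Incubated at room temperature, read as (665/620 nm)×10,000. 50 μM CDCA defined as 100% and 0.1% DMSO as 0% activation.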
# Mus musculus [3] = experiment: Antidiabetic activity against in C57BL/6J mouse assessed reduction in glucose AUC at 30 mg/kg, po pretreated for 60 mins followed by 2 g/kg glucose orally administered measured upto 120 mins by OGTT method relative to control; assay type: functional; parameters: scale not given: the % may be the effect or the level left; details: time min <=180
# [4] = biological target: T3, G-protein coupled bile acid receptor 1 (Mus musculus, UniProt Q80SS6); experiment: Agonist activity at mouse TGR5 transfected in HEK293T cells assessed intracellular cAMP level by HTRF assay; assay type: functional, cell-based
# T3 sequence (Q80SS6 whole entry): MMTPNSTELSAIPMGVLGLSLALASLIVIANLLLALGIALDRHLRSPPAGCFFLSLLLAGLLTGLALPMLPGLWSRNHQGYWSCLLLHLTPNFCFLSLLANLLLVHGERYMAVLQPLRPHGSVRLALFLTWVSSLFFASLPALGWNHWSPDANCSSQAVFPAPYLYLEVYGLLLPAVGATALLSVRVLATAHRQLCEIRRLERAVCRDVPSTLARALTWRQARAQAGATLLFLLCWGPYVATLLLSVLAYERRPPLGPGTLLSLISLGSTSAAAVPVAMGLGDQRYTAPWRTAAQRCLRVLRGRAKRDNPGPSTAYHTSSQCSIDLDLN
# In short: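 Run by the same cAMP HTRF method used for human TGR5, with compounds from 10 mM DMSO stocks. EC50 given as mean ± SEM of three independent experiments.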
# [5] = Stability of the compound in human plasma assessed as parent compound remaining measured after 120 mins; assay type: ADME, cell-free; details: read-out: Stabilty
# HeLa = experiment: Cytotoxicity against human HeLa cells assessed as reduction in cell viability incubated for 24 hrs by CCK8 assay; assay type: functional, cell-based
# In short: (§2)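 Cells exposed to compounds for 24 h, then viability read by CCK8 assay to give IC50.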
# A549 = experiment: Cytotoxicity against human A549 cells assessed as reduction in cell viability incubated for 24 hrs by CCK8 assay; assay type: functional, cell-based; details: A549, 24 h; in short: as §2
# [6] = Stability of the compound in human plasma assessed as parent compound remaining measured after 60 mins; assay type: ADME, cell-free; details: read-out: Stabilty
# [7] = biological target: T2, Bile acid receptor (Homo sapiens); experiment: Agonist activity at GST-tagged human FXR-LBD using biotinylated SRC-1 peptide as substrate at 10 uM by HTRF assay; in short: as §1
# [8] = biological target: T2, Bile acid receptor (Homo sapiens); experiment: Agonist activity at GST-tagged human FXR-LBD using biotinylated SRC-1 peptide as substrate at 20 uM by HTRF assay; in short: as §1
# [9] = biological target: T4, G-protein coupled bile acid receptor 1 (Homo sapiens) (UniProt Q8TDU6); experiment: Agonist activity at human TGR5 transfected in HEK293T cells assessed intracellular cAMP level at 40 uM by HTRF assay; assay type: functional, cell-based; details: filed as agonist
# T4 sequence (whole entry): T1 sequence (Q8TDU6 whole entry)
# In short: (§3)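 HEK293T stable line made by lentiviral transfection with drug selection. cAMP measured by HTRF cAMP dynamic 2 kit. Compounds from 10 mM DMSO stocks. 10 μM LCA defined as 100% and 0.1% DMSO as 0% hTGR5 activation. Mean of three independent experiments.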
# [10] = biological target: T4, G-protein coupled bile acid receptor 1 (Homo sapiens); experiment: Agonist activity at human TGR5 transfected in HEK293T cells assessed intracellular cAMP level at 10 uM by HTRF assay; assay type: functional, cell-based; in short: as §3
# Mus musculus [11] = experiment: Induction of GLP-1 secretion in TGR5 knock out C57BL/6J mouse assessed as serum GLP-1 level at 30 mg/kg, po followed by 2 g/kg glucose orally administered measured after 5 mins by ELISA relative to control; assay type: functional, organism-based
# In short: (§4)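 Eight-week-old WT or TGR5−/− mice fasted overnight, then given vehicle (0.25% CMC) or compound 30 mg/kg orally. Oral glucose 2.0 g/kg 1 h later. Blood taken 5 min after glucose into tubes with DPP IV inhibitor and EDTA. Serum active GLP-1(7–36 amide) measured by ELISA.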
# Mus musculus [12] = experiment: In vivo agonist activity at TGR5 in wild type C57BL/6J mouse assessed as induction of GLP-1 secretion at 30 mg/kg, po followed by 2 g/kg glucose orally administered measured after 5 mins by ELISA relative to control; assay type: functional, organism-based; in short: as §4
SMILES,EC50 [1] [nM],Activity [9] [%],Activity ([10]; filed as agonist) [%],also measured
O=C(c1cncn1Cc1cc(Cl)ccc1Cl)N1CCN(C2CC2)c2ccccc21,9.5,,,Activity [2]: 0.31%; Activity (Mus musculus [3]): 13.7%; EC50 [4]: 832 nM; remaining at 2 h [5]: 105%; IC50 (HeLa): > 50000 nM; IC50 (A549): > 50000 nM; remaining at 1 h [6]: 112%; Activity [7]: 2.3%; Activity [8]: -0.8%
C[C@H](c1ccccc1)n1cncc1C(=O)Nc1cccc(F)c1,,56.2,,Activity [10]: 20.1%
C[C@H](c1ccccc1)n1cncc1C(=O)N1CCCc2ccccc21,,77.1,48.3,
C[C@H](c1ccccc1)n1cncc1C(=O)N(C)c1ccc(F)cc1,1050,85.4,70.9,
Cc1ccc(N(C)C(=O)c2cncn2[C@H](C)c2ccccc2)cc1,,86.7,62.1,
O=C(c1cncn1Cc1ccc(Cl)cc1Cl)N1CCN(C2CC2)c2ccccc21,6.8,,,Activity (Mus musculus [11]): inactive; Activity [2]: -1.1%; Activity (Mus musculus [3]): 15.8%; Activity (Mus musculus [12]): Active; EC50 [4]: 611 nM; remaining at 2 h [5]: 104%; IC50 (HeLa): > 50000 nM; IC50 (A549): > 50000 nM; remaining at 1 h [6]: 107%; Activity [7]: 1.1%; Activity [8]: 1.6%
C[C@H](c1ccccc1)n1cncc1C(=O)Nc1ccc(Cl)cc1,,84.1,,Activity [10]: 37.7%
C[C@H](c1ccccc1)n1cncc1C(=O)N1CCN(C2CC2)c2ccccc21,330,97.4,89.8,
C[C@H](c1ccccc1)n1cncc1C(=O)N1CCN(c2ccccc2F)CC1,1090,95.3,79.3,
O=C(c1cncn1Cc1ccc(F)cc1F)N1CCN(C2CC2)c2ccccc21,338,,,EC50 [4]: > 10000 nM
C[C@H](c1ccccc1)n1cncc1C(=O)Nc1ccc(F)cc1,,85.2,51.3,
Cc1ccc(NC(=O)c2cncn2[C@H](C)c2ccccc2)cc1,,63.3,,Activity [10]: 20.2%
COc1ccc(NC(=O)c2cncn2[C@H](C)c2ccccc2)cc1,,66.5,,Activity [10]: 25.3%
C[C@H](c1ccccc1)n1cncc1C(=O)Nc1ccccc1F,,48.4,,Activity [10]: 16.5%
C[C@H](c1ccccc1)n1cncc1C(=O)N1CCN(c2ccccc2)CC1,,81.6,41.7,
COc1ccccc1N1CCN(C(=O)c2cncn2[C@H](C)c2ccccc2)CC1,,49.2,,Activity [10]: 17.4%
COc1ccc(N2CCN(C(=O)c3cncn3[C@H](C)c3ccccc3)CC2)cc1,4390,89.7,79.1,
C[C@H](c1ccccc1)n1cncc1C(=O)N(C)c1ccc(Cl)cc1,,71.9,63.1,
O=C(c1cncn1Cc1ccc(F)cc1)N1CCN(C2CC2)c2ccccc21,568,,,EC50 [4]: > 10000 nM
O=C(c1cncn1Cc1ccccc1)N1CCN(C2CC2)c2ccccc21,1750,,,EC50 [4]: 3500 nM
O=C(c1cncn1Cc1ccccc1Cl)N1CCN(C2CC2)c2ccccc21,118,,,EC50 [4]: 3690 nM
C[C@H](c1ccccc1)n1cncc1C(=O)N1CCOc2ccccc21,,74.5,54.1,
